Source: ChEMBL document CHEMBL1140759, “Synthesis, anti-Toxoplasma gondii and antimicrobial activities of benzaldehyde 4-phenyl-3-thiosemicarbazones and 2-[(phenylmethylene)hydrazono]-4-oxo-3-phenyl-5-thiazolidineacetic acids” (Bioorg Med Chem, 2008)
Converted amounts (≈) assume the structure as drawn.

Assays:
[1] = tested on: Mycobacterium tuberculosis; test: Antimicrobial activity against Mycobacterium tuberculosis at 300 ug/disc; format: functional; conditions: read-out: IZ
How it was run: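 Agar disc diffusion: paper discs loaded with compound placed on agar plates seeded with a standardised microbial suspension. DMSO-only discs served as negative control. Chloramphenicol and rifampicin (bacteria) or nistatin (fungi) gave reference zones. Read-out was mean zone of inhibition diameter (mm). Each experiment was run three times and repeated if results differed.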

[2] = tested on: Mycolicibacterium smegmatis; test: Antimicrobial activity against Mycobacterium smegmatis at 300 ug/disc; format: functional; conditions: read-out: IZ
How it was run: (§1)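 Disc diffusion on agar plates inoculated with a standardized microbial suspension, with paper discs carrying known compound amounts. DMSO-only discs served as negative controls, and chloramphenicol, rifampicin (bacteria) or nistatin (fungi) as references. The read-out is the mean inhibition zone diameter in mm. Each run was done three times and repeated if results differed.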

Staphylococcus aureus [3] = test: Antimicrobial activity against Staphylococcus aureus at 300 ug/disc; format: functional; conditions: read-out: IZ; how it was run: as §1
Mycolicibacterium phlei = test: Antimicrobial activity against Mycobacterium phlei at 300 ug/disc; format: functional; conditions: read-out: IZ; how it was run: as §1
Toxoplasma gondii [4] = test: Inhibition of intracellular parasite Toxoplasma gondii; format: functional, organism-based
How it was run: (§2)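 Infected Vero cultures were exposed to compound at 0.01–30 mM for 24 h, in triplicate per assay. IC50 for infected cells and intracellular parasites was derived by non-linear regression, using trypan blue exclusion.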

Micrococcus luteus = test: Antimicrobial activity against Micrococcus luteus at 300 ug/disc; format: functional; conditions: read-out: IZ; how it was run: as §1
Toxoplasma gondii [5] = test: Antiparasitic activity against Toxoplasma gondii infected african green monkey Vero cells at 2 mM assessed as infected cells; format: functional
How it was run: (§3)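 Vero cells were infected with RH-strain tachyzoites (5:1 parasite:cell) for 1 h, washed with PBS, and grown 24 h at 37 °C in medium 199 with 5% FCS. Compound was then added for 24 h. Cells were fixed with Bouin's, stained with Giemsa, and at least 400 cells were counted by light microscopy for the percentage infected. Hydroxyurea and sulfadiazine served as references.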

Candida [6] = test: Antimicrobial activity against Candida sp. IMUR1224 at 300 ug/disc; format: functional; conditions: read-out: IZ; how it was run: as §1
Saccharomyces cerevisiae = test: Antimicrobial activity against Saccharomyces cerevisiae at 300 ug/disc; format: functional; conditions: read-out: IZ; how it was run: as §1
Toxoplasma gondii [7] = test: Antiparasitic activity against Toxoplasma gondii infected african green monkey Vero cells at 0.1 mM assessed as infected cells; format: functional; how it was run: as §3
Toxoplasma gondii [8] = test: Antiparasitic activity against Toxoplasma gondii infected african green monkey Vero cells at 8 mM assessed as infected cells; format: functional; how it was run: as §3
Bacillus subtilis = test: Antimicrobial activity against Bacillus subtilis at 300 ug/disc; format: functional; conditions: read-out: IZ; how it was run: as §1
Candida [9] = test: Antimicrobial activity against Candida sp. IMUR720 at 300 ug/disc; format: functional; conditions: read-out: IZ; how it was run: as §1
Vero = test: Inhibition of uninfected african green monkey Vero cells; format: cell-based; conditions: Chlorocebus sabaeus
Candida albicans = test: Antimicrobial activity against Candida albicans at 300 ug/disc; format: functional; conditions: read-out: IZ; how it was run: as §1
Candida [10] = test: Antimicrobial activity against Candida sp. IMUR4249; format: functional
How it was run: (§4)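 Tube dilution MIC, run on compounds with a disc-diffusion zone of at least 18 mm. The DMSO stock (1 mg/mL) was serially diluted to 10–220 µg/mL final in medium, and strains were inoculated at 10^8/mL. Media were tryptic soy or nutrient agar for bacteria and Sabouraud liquid for fungi, incubated 24–48 h at 37 °C (bacteria) or 30 °C (fungi). MIC is the lowest concentration giving clear tubes.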

Toxoplasma gondii [11] = test: Inhibition of Toxoplasma gondii infected in african green monkey Vero cells; format: functional, organism-based; how it was run: as §2
Toxoplasma gondii [12] = test: Antiparasitic activity against Toxoplasma gondii infected african green monkey Vero cells at 5 mM assessed as infected cells; format: functional; how it was run: as §3
Escherichia coli = test: Antimicrobial activity against Escherichia coli at 300 ug/disc; format: functional; conditions: read-out: IZ; how it was run: as §1
Toxoplasma gondii [13] = test: Antiparasitic activity against Toxoplasma gondii infected african green monkey Vero cells at 20 mM assessed as infected cells; format: functional; how it was run: as §3
Klebsiella pneumoniae = test: Antimicrobial activity against Klebsiella pneumoniae at 300 ug/disc; format: functional; conditions: read-out: IZ; how it was run: as §1
Enterococcus faecalis [14] = test: Antimicrobial activity against Streptococcus faecalis at 300 ug/disc; format: functional; conditions: read-out: IZ; how it was run: as §1
Candida [15] = test: Antimicrobial activity against Candida sp. IMUR4249 at 300 ug/disc; format: functional; conditions: read-out: IZ; how it was run: as §1
[16] = tested on: Mycobacterium tuberculosis; test: Antimicrobial activity against Mycobacterium tuberculosis; format: functional
[17] = tested on: Mycolicibacterium smegmatis; test: Antimicrobial activity against Mycobacterium smegmatis; format: functional; how it was run: as §4
Enterococcus faecalis [18] = test: Antimicrobial activity against Streptococcus faecalis; format: functional; how it was run: as §4
Staphylococcus aureus [19] = test: Antimicrobial activity against Staphylococcus aureus; format: functional; how it was run: as §4

Structure (SMILES) | zone of inhibition at 300 µg/disc [1] [mm] | zone of inhibition at 300 µg/disc [2] [mm] | zone of inhibition at 300 µg/disc (Staphylococcus aureus [3]) [mm] | zone of inhibition at 300 µg/disc (Mycolicibacterium phlei) [mm] | IC50 (Toxoplasma gondii [4]) [µM] | zone of inhibition at 300 µg/disc (Micrococcus luteus) [mm] | Activity (Toxoplasma gondii [5]) [%] | zone of inhibition at 300 µg/disc (Candida [6]) [mm] | zone of inhibition at 300 µg/disc (Saccharomyces cerevisiae) [mm] | Activity (Toxoplasma gondii [7]) [%] | Activity (Toxoplasma gondii [8]) [%] | zone of inhibition at 300 µg/disc (Bacillus subtilis) [mm] | zone of inhibition at 300 µg/disc (Candida [9]) [mm] | IC50 (Vero) [µM] | zone of inhibition at 300 µg/disc (Candida albicans) [mm] | IC50 (Toxoplasma gondii [11]) [µM] | Activity (Toxoplasma gondii [12]) [%] | zone of inhibition at 300 µg/disc (Escherichia coli) [mm] | Activity (Toxoplasma gondii [13]) [%] | zone of inhibition at 300 µg/disc (Klebsiella pneumoniae) [mm] | also measured
O=C(O)CC1S/C(=N\N=C\c2ccc(Cl)cc2)N(c2ccccc2)C1=O (stereo not given) | 17 | 15 | < 7 | 12 | 500 | 21 | 35.3 | < 7 | < 7 | 68.15 | 0 | 13 | < 7 | 2000 | 8 | 1500 | 0 | < 7 | 0 | < 7 | MFC (Candida [10]): 140 µg/mL (≈ 361 µM); MIC (Candida [10]): 150 µg/mL (≈ 387 µM); zone of inhibition at 300 µg/disc (Enterococcus faecalis [14]): 15 mm; zone of inhibition at 300 µg/disc (Candida [15]): 20 mm
O=C(O)CC1S/C(=N\N=C\c2ccc(Cl)c(Cl)c2)N(c2ccccc2)C1=O (stereo not given) | 18 | 13 | 11 | 12 | 1000 | 19 | 0 | < 7 | < 7 | 101 | 0 | 16 | < 7 | 4000 | 7 | 1500 | 0 | < 7 | 0 | < 7 | MBC [16]: 90 µg/mL (≈ 213 µM); MIC [16]: 100 µg/mL (≈ 237 µM); MFC (Candida [10]): 100 µg/mL (≈ 237 µM); MIC (Candida [10]): 120 µg/mL (≈ 284 µM); zone of inhibition at 300 µg/disc (Enterococcus faecalis [14]): 11 mm; zone of inhibition at 300 µg/disc (Candida [15]): 21 mm
O=C(O)CC1S/C(=N\N=C\c2ccc(F)cc2)N(c2ccccc2)C1=O (stereo not given) | 14 | 12 | < 7 | 7 | 50 | 15 | 10.2 | < 7 | < 7 | 21.7 | 0 | 14 | < 7 | 2000 | 8 | 50 | 0 | < 7 | 0 | < 7 | MFC (Candida [10]): 70 µg/mL (≈ 188 µM); MIC (Candida [10]): 80 µg/mL (≈ 215 µM); zone of inhibition at 300 µg/disc (Enterococcus faecalis [14]): 16 mm; zone of inhibition at 300 µg/disc (Candida [15]): 22 mm
O=C(O)CC1S/C(=N\N=C\c2ccccc2F)N(c2ccccc2)C1=O (stereo not given) | 14 | 13 | < 7 | 7 | 1000 | 25 | 16.14 | < 7 | < 7 | 70.79 | 0 | 15 | < 7 | 2000 | 7 | 2000 | 0 | < 7 | 0 | < 7 | MFC (Candida [10]): 70 µg/mL (≈ 188 µM); MIC (Candida [10]): 80 µg/mL (≈ 215 µM); zone of inhibition at 300 µg/disc (Enterococcus faecalis [14]): 16 mm; zone of inhibition at 300 µg/disc (Candida [15]): 20 mm
CC(C)(C)c1cc(/C=N/N=C2\SC(CC(=O)O)C(=O)N2c2ccccc2)cc(C(C)(C)C)c1O (stereo not given) | 23 | 26 | 26 | 16 | 1000 | 22 | 0 | < 7 | < 7 | 53.55 | 0 | 19 | < 7 | 1000 | 9 | 1000 | 0 | < 7 | 0 | < 7 | MBC [17]: 140 µg/mL (≈ 291 µM); MIC [17]: 150 µg/mL (≈ 311 µM); MBC [16]: 100 µg/mL (≈ 208 µM); MIC [16]: 110 µg/mL (≈ 228 µM); MBC (Enterococcus faecalis [18]): 190 µg/mL (≈ 395 µM); MIC (Enterococcus faecalis [18]): 200 µg/mL (≈ 415 µM); MBC (Staphylococcus aureus [19]): 45 µg/mL (≈ 93.4 µM); MIC (Staphylococcus aureus [19]): 50 µg/mL (≈ 104 µM); zone of inhibition at 300 µg/disc (Enterococcus faecalis [14]): 18 mm; zone of inhibition at 300 µg/disc (Candida [15]): < 7 mm
COc1ccc(/C=N/N=C2\SC(CC(=O)O)C(=O)N2c2ccccc2)c(OC)c1 (stereo not given) | < 7 | < 7 | < 7 | < 7 | 500 | 15 | 39.5 | < 7 | 12 | 66.36 | 0 | < 7 | < 7 | 5000 | 13 | 2000 | 0 | < 7 | 0 | < 7 | MFC (Candida [10]): 70 µg/mL (≈ 169 µM); MIC (Candida [10]): 80 µg/mL (≈ 193 µM); zone of inhibition at 300 µg/disc (Enterococcus faecalis [14]): < 7 mm; zone of inhibition at 300 µg/disc (Candida [15]): 20 mm
COc1cccc(/C=N/N=C2\SC(CC(=O)O)C(=O)N2c2ccccc2)c1 (stereo not given) | < 7 | < 7 | 14 | < 7 | 100 | 22 | 28.71 | < 7 | < 7 | 34.16 | 4.16 | 9 | < 7 | 5000 | < 7 | 3000 | 7.3 | < 7 | 0 | < 7 | MFC (Candida [10]): 70 µg/mL (≈ 183 µM); MIC (Candida [10]): 80 µg/mL (≈ 209 µM); zone of inhibition at 300 µg/disc (Enterococcus faecalis [14]): 11 mm; zone of inhibition at 300 µg/disc (Candida [15]): 18 mm
O=C(O)CC1S/C(=N\N=C\c2ccc(Cl)cc2Cl)N(c2ccccc2)C1=O (stereo not given) | 22 | 16 | 10 | 12 | 1000 | 20 | 18.08 | < 7 | < 7 | 63.23 | 0 | 17 | < 7 | 2000 | 7 | 1500 | 19.05 | < 7 | 0 | < 7 | MBC [16]: 60 µg/mL (≈ 142 µM); MIC [16]: 70 µg/mL (≈ 166 µM); zone of inhibition at 300 µg/disc (Enterococcus faecalis [14]): 15 mm; zone of inhibition at 300 µg/disc (Candida [15]): 14 mm
